Cl transport mod = KCC2 (human) Cl- transport modulation; Q9H2X9; KCC2 cells, thallium flux FluoZin-2 fluorescence; B-score of Tl+ flux slope (higher = more flux/activation; lower = inhibition) at 10 µM; 190,000 tested, 2.2% active; AID 1456;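 active = thallium flux slope and its plate-corrected score both differing from the plate sample mean at a set confidence after two filtering rounds, in either direction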;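 also: slope of fluorescence scaled to starting intensity during 10 to 20 s after thallium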
KCNK9 block = blocks the human KCNK9 two-pore domain potassium channel; Q9NPC2; HEK293 KCNK9, FluxOR thallium flux fluorescence; active compounds read low; B-score at 10 µM; 310,000 tested, 1.2% active; AID 488922;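 active = ratio B-score over 3 SD below the library mean, with starting fluorescence within 5 SD of its mean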;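 also: negative B-score means less thallium flux so channel inhibition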
hERG rescue = hERG (human) protection from proarrhythmic block; Q12809; CHO-hERG, FluxOR thallium flux, dofetilide IC70 present; activation (rescue from dofetilide block), less the hit threshold, % at 10 µM; 310,000 tested, 0.51% active; AID 1511;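 active = activation above the mean of controls blocked by dofetilide plus 5 SD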;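 also: thallium influx through hERG after potassium depolarization seen as dye fluorescence rise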
KCNK3 inh = human KCNK3 channel inhibition, primary screen; AID 602410; 340,000 tested, 0.84% active; O14649; CHO-KCNK3 thallium flux, FluxOR fluorescence; active compounds read low; B-score at 10 µM;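 active = B-score under library mean minus 4 SD, starting fluorescence ratio at most library mean plus 5 SD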;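 also: more negative B-score means stronger inhibition of thallium flux through KCNK3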
Target sequence (O14649 whole entry, looked up): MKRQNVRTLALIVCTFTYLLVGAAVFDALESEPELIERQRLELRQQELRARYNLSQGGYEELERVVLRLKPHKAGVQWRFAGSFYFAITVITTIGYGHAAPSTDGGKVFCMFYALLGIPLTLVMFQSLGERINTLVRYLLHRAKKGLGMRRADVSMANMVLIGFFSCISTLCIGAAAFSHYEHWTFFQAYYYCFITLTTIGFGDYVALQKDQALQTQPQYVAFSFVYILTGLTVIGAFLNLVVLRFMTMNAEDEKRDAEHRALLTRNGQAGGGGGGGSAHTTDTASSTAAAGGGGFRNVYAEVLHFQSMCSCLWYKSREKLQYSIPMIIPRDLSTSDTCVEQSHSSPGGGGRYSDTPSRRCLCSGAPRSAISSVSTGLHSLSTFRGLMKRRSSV
KCNQ1 block = inhibitors of human KCNQ1 potassium channel; P51787; CHO-K1 KCNQ1, FluxOR thallium flux fluorescence; active compounds read high; B-score at 10 µM; 310,000 tested, 1.3% active;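 active = compounds whose thallium flux B-score, printed positive for inhibition, exceeds three library SD while starting fluorescence stays within three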;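 also: channel opened by potassium depolarization with thallium stimulus after 20 min compound exposure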
KCNQ1 act = human KCNQ1 channel potentiation or activation; AID 2648; P51787; CHO-K1 KCNQ1, thallium flux FluxOR fluorescence; active compounds read high; B-score at 10 µM; 310,000 tested, 0.35% active;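 active = fluorescence ratio B-score, a plate-corrected score, at least three library SD, with initial intensity B-score within 5 SD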
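Assay system: CHO-K1 cells stably expressing KCNQ1. Medium: assay buffer for compound exposure, DMSO matched across wells. Timing: 37 °C overnight plating, 90-min dark dye load, 20-min compound pretreatment. Signal: kinetic FluxOR fluorescence, 10 s baseline plus 110 s post-stimulus.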
KCNK9 block conf = human KCNK9 inhibitor confirmation; inhibition, % at 10 µM; 4,900 tested, 43% active; shares compounds with KCNK9 block; HEK293 KCNK9 cells, FluxOR thallium flux fluorescence;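 active = thallium signal inhibited by more than 5 SD of the compound-free buffer control wells, on both duplicate plates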
Kir21 sel = tests whether KCNK9 modulators also affect mouse Kir2.1 | Kir2.1 cells, FluxOR thallium flux fluorescence | shares compounds with KCNK9 block | inhibition, % at 10 µM | 4,900 tested, 4% active;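 active = thallium signal drop more than 5 SD beyond the mean of the no-compound control wells, seen in both duplicate plates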;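 also: signal is fluorescence rise after thallium addition divided by baseline fluorescence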
Target sequence (P35561 whole entry, looked up): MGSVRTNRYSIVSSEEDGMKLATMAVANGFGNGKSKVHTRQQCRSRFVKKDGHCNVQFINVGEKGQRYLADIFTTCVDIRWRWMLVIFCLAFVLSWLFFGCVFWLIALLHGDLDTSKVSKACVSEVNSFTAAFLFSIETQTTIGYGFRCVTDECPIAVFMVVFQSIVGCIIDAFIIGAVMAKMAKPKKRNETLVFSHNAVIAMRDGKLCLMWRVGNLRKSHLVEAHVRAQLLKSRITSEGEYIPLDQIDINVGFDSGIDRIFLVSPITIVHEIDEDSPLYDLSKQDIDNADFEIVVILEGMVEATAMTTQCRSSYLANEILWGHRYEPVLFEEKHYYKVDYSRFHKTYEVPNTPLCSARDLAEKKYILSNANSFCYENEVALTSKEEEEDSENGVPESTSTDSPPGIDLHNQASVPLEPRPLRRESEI
KCNK9 uninduced = non-induced cell nonspecific activity of KCNK9 modulators | inhibition, % at 10 µM | shares compounds with KCNK9 block | non-induced KCNK9-HEK293, FluxOR thallium flux | 4,900 tested, 40% active;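 active = thallium signal drop beyond 5 SD of the untreated control mean, on both duplicate plates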
KCNK3 inh conf = human KCNK3 channel inhibition, confirmation assay; 2,400 tested, 99% active; CHO-KCNK3 thallium flux, FluxOR fluorescence; 0% buffer, 100% carvedilol maximal block; ratio percent of control, % at 10 µM; shares compounds with KCNK3 inh; AID 651638;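 active = ratio percent of control, averaged over triplicates, above buffer control mean plus 5 SD, cut at about 64% in these data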;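 also: ratio is the fluorescence rise from min to max over baseline after thallium stimulus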
KCNK3 noninduced = KCNK3 inhibitor counter-screen hit in non-induced cells | shares compounds with KCNK3 inh | non-induced KCNK3 parental cells, FluxOR thallium flux; active compounds read low | thallium flux ratio (lower = more inhibition) at 10 µM | 2,400 tested, 40% active | AID 651747;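 active = thallium flux ratio, averaged over three wells, more than 5 SD below the buffer control mean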;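 also: host cells are CHO cells without KCNK3 induction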
Each line names hits and unclear results; the compound was inactive in the other large screens (follow-up assays come after a bar, where shown). Shown are actives, neighbours in structure and some others; about 4.1% of the full set was active somewhere.

CCOc1cc(/C=C2\C(=N)N3N=CSC3=NC2=O)ccc1OS(=O)(=O)c1ccccc1	none (no result: Cl transport mod) | KCNK9 block conf inactive | Kir21 sel inactive | KCNK9 uninduced inactive
COc1cccc(NC(=O)CSc2nc3ccccc3c(=O)n2CCCC(=O)NCC2CCCO2)c1 (stereo not drawn)	none (no result: Cl transport mod)
O=C(COC(=O)c1cccs1)c1ccc2ccccc2c1	KCNK9 block -17.5, KCNK3 inh -13.1 | KCNK9 block conf 56.5% | Kir21 sel inactive | KCNK9 uninduced 29.5% | KCNK3 inh conf 101.3 | KCNK3 noninduced inactive
COC(=O)c1ccc(CSc2nc3ccccc3c(=O)n2Cc2ccco2)o1	KCNK9 block -12.3, KCNK3 inh -11.5 | KCNK9 block conf inactive | Kir21 sel inactive | KCNK9 uninduced 38.0% | KCNK3 inh conf 118.3 | KCNK3 noninduced inactive
COc1ccc(C(=O)C(OC(=O)c2ccccc2)c2ccccc2)cc1 (stereo not drawn)	KCNK9 block -14 | KCNK9 block conf 53% | Kir21 sel inactive | KCNK9 uninduced 30%
Cc1cc(SCC(=O)N(C)C2CCCCC2)nc2ccccc12	none (no result: Cl transport mod, KCNK9 block, hERG rescue, KCNQ1 block, KCNQ1 act)
Cc1cc(C)c(C(=O)OCC(=O)NC(=O)c2ccccc2)c(C)c1	none (no result: Cl transport mod)
Cc1cccc(N(CC(=O)NC2CCCCC2)C(=O)CCC(=O)Nc2nccs2)c1	none (no result: Cl transport mod)
BrC(/C=N/N1CCN(Cc2ccccc2)CC1)=C/c1ccccc1	none | KCNK9 block conf inactive | Kir21 sel inactive | KCNK9 uninduced inactive
CCN(CC)C(=O)Oc1cc2c(-c3cc4cccc(OC)c4o3)cc(=O)oc2cc1C	KCNK9 block -20.7, KCNK3 inh -13.9 (no result: Cl transport mod) | KCNK9 block conf 77.0% | Kir21 sel inactive | KCNK9 uninduced inactive | KCNK3 inh conf 101.3 | KCNK3 noninduced inactive
CC(C)(C)c1cc(OC(=O)c2ccccc2F)ccc1O	KCNK9 block -10.4 (no result: Cl transport mod) | KCNK9 block conf 33.5% | Kir21 sel inactive | KCNK9 uninduced 39.0% | KCNK3 inh conf 100.3 | KCNK3 noninduced inactive
O=C(c1ccc2c(c1)OCO2)C1CCCN(Cc2ccc3cccc(F)c3n2)C1 (stereo not drawn)	none | KCNK9 block conf inactive | Kir21 sel inactive | KCNK9 uninduced inactive
CCOC(=O)N1CCC(NC(=O)c2cc(C(=O)Nc3ccc(S(=O)(=O)N4CCCCC4)cc3)ccc2CO)CC1	none
CC(C)CCN(C(=S)Nc1cccc(C(F)(F)F)c1)C(C)c1ccccn1 (stereo not drawn)	KCNK9 block -9.33, KCNK3 inh -14 | KCNK9 block conf 63.5% | Kir21 sel inactive | KCNK9 uninduced 42.0% | KCNK3 inh conf 130.3 | KCNK3 noninduced 0.129
COc1ccc(NC(=O)CN2C(=O)NC(C)(C3CC3)C2=O)c(OC)c1 (stereo not drawn)	none (no result: Cl transport mod, KCNK9 block, hERG rescue, KCNQ1 block, KCNQ1 act)
COC(=O)c1ccc(CSc2nc(-c3ccco3)cc(C(F)(F)F)n2)o1	KCNK9 block -10.6 | KCNK9 block conf 38.5% | Kir21 sel inactive | KCNK9 uninduced 45.0% | KCNK3 inh conf 115.3 | KCNK3 noninduced 0.148
O=C(OCc1ccc2c(c1)OCO2)c1cccc(S(=O)(=O)N2CCCCC2)c1	KCNK9 block -19, KCNK3 inh -9.26 | KCNK9 block conf 72.5% | Kir21 sel inactive | KCNK9 uninduced 29.5% | KCNK3 inh conf 114.0 | KCNK3 noninduced inactive
CC(C)(c1ccccc1)c1ccc(OCCn2cnc3ccccc3c2=O)cc1	KCNK3 inh -13.3 | KCNK9 block conf inactive | Kir21 sel inactive | KCNK9 uninduced 40.0% | KCNK3 inh conf 72.7 | KCNK3 noninduced 0.149
Cc1ccc([N+](=O)[O-])c(OCCN2CCC(Cc3ccccc3)CC2)c1	none | KCNK9 block conf inactive | Kir21 sel inactive | KCNK9 uninduced inactive
O=C(Nc1ccccc1)c1sc2cc(C(F)(F)F)cnc2c1-c1cccs1	KCNK9 block -8.99, KCNK3 inh -9 | KCNK9 block conf 40.5% | Kir21 sel inactive | KCNK9 uninduced 34.0% | KCNK3 inh conf 112.3 | KCNK3 noninduced inactive
COCCNC(=O)/C(C#N)=C/c1c(N2CCN(C)CC2)nc2ccccn2c1=O	none (no result: Cl transport mod)
CCOc1ccc(CCNC(=O)COC(=O)c2cccc(S(=O)(=O)N3CCCC3)c2)cc1OCC	KCNK9 block -9.42, KCNK3 inh -9.22 (no result: Cl transport mod) | KCNK9 block conf 38.5% | Kir21 sel inactive | KCNK9 uninduced 36.5% | KCNK3 inh conf 65.0 | KCNK3 noninduced inactive
COc1ccc(C)cc1NC(=O)c1nn(-c2ccccc2)cc1OC	KCNK9 block -17.7 (no result: Cl transport mod) | KCNK9 block conf 61.0% | Kir21 sel inactive | KCNK9 uninduced 31.0% | KCNK3 inh conf 129.7 | KCNK3 noninduced 0.137
Cc1ccc(C)c(CSc2ccc3nnc(-c4ccccn4)n3n2)c1	none
CCOC(=O)c1ccc(NC(=O)COc2ccccc2CNCCc2ccccc2)cc1	KCNK9 block -8.15, KCNK3 inh -11.9, KCNQ1 block 11 | KCNK9 block conf 30.0% | Kir21 sel inactive | KCNK9 uninduced inactive | KCNK3 inh conf 103.7 | KCNK3 noninduced inactive
CCn1c(SCC(=O)NC2CCCCC2)nnc1-c1cc2cccc(OC)c2o1	none | KCNK9 block conf inactive | Kir21 sel inactive | KCNK9 uninduced inactive
C=C1CCN([C@H](C(=O)OCc2cccc(C)c2)C(C)C)S(=O)(=O)c2ccccc21	KCNK9 block -9.02 | KCNK9 block conf 46.5% | Kir21 sel inactive | KCNK9 uninduced inactive
CCOc1ccccc1NC(=O)CSc1nnc(-c2ccccc2Cl)n1Cc1ccco1	KCNK9 block -10.3 | KCNK9 block conf 53.0% | Kir21 sel inactive | KCNK9 uninduced 35.5%
COc1ccc(NC(=O)c2oc3ccccc3c2NC(=O)c2ccc3c(c2)OCO3)cc1	KCNK9 block -10.9, KCNK3 inh -8.96 (no result: Cl transport mod) | KCNK9 block conf 58.5% | Kir21 sel inactive | KCNK9 uninduced inactive | KCNK3 inh conf 87.7 | KCNK3 noninduced inactive
Cc1nn(Cc2ccccc2)c(=O)n1N(C)c1ncc(C(F)(F)F)cc1Cl	none | KCNK9 block conf inactive | Kir21 sel inactive | KCNK9 uninduced inactive
Cc1ccc(C)c(NS(=O)(=O)c2cc(C(=O)Nc3ccccc3-c3ccccc3)ccc2C)c1	KCNK9 block -11.6, KCNK3 inh -9.86 (no result: Cl transport mod) | KCNK9 block conf 42.5% | Kir21 sel inactive | KCNK9 uninduced 41.5%
COc1cc(C2C(C#N)=C(N)Oc3cc(N(C)C)ccc32)cc2c1OCO2 (stereo not drawn)	KCNK9 block -8.6 | KCNK9 block conf 34% | Kir21 sel inactive | KCNK9 uninduced 54%
C=C(C)Cn1c(CCNC(=O)C(C)C)nc2ccccc21	none | KCNK9 block conf inactive | Kir21 sel inactive | KCNK9 uninduced inactive
CC[C@@]1(C(=O)OC)N[C@H](CN(C)S(=O)(=O)c2ccc(OC)cc2)[C@@H]2C(=O)N(C)C(=O)[C@@H]21	none (no result: Cl transport mod, KCNK9 block, hERG rescue, KCNQ1 block, KCNQ1 act)

Screening data: PubChem, several laboratories
